The target of experiment [1] is T1, Collagenase 3 (Homo sapiens, UniProt P45452). Put plainly: Inhibition of full length recombinant human MMP13 expressed in mouse NSO cells using fTHP-15 as substrate preincubated for 30 mins followed by substrate addition measured immediately by fluorescence assay.
Experiment [2] addresses T2, Neutrophil collagenase (Homo sapiens, UniProt P22894). Nature of the experiment: Inhibition of MMP8 (unknown origin) at 200 nM using fTHP-15 as substrate preincubated for 30 mins followed by substrate addition measured immediately by fluorescence assay. The gist of the method: (§1)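 Each enzyme was activated per the supplier's protocol and diluted in EAB (50 mM Tris·HCl pH 7.5, 100 mM NaCl, 10 mM CaCl2, 0.05% Brij-35). Compound was tested at a single 200 nM and preincubated with enzyme for 30 min at 25 °C. Adding fTHP-15 started the reaction, with fluorescence read immediately. Inhibition was scored as percent substrate-to-product conversion after 30 min.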

The target in experiment [3] is T3, 72 kDa type IV collagenase (Homo sapiens, UniProt P08253). Nature of the experiment: Inhibition of recombinant human MMP2 expressed in mouse NSO cells at 200 nM using fTHP-15 as substrate preincubated for 30 mins followed by substrate addition measured immediately by fluorescence assay. The gist of the method: as §1
Experiment [4] concerns the target Insulin-degrading enzyme (Homo sapiens) (UniProt P14735). Nature of the experiment: Inhibition of IDE (unknown origin) at 1 uM relative to control.
In experiment [5] the target is Disintegrin and metalloproteinase domain-containing protein 10 (Homo sapiens) (UniProt O14672). Nature of the experiment: Inhibition of ADAM10 (unknown origin) at 1 uM relative to control.
Disintegrin and metalloproteinase domain-containing protein 10 (Homo sapiens), sequence (O14672 whole entry, the tested form may be a part): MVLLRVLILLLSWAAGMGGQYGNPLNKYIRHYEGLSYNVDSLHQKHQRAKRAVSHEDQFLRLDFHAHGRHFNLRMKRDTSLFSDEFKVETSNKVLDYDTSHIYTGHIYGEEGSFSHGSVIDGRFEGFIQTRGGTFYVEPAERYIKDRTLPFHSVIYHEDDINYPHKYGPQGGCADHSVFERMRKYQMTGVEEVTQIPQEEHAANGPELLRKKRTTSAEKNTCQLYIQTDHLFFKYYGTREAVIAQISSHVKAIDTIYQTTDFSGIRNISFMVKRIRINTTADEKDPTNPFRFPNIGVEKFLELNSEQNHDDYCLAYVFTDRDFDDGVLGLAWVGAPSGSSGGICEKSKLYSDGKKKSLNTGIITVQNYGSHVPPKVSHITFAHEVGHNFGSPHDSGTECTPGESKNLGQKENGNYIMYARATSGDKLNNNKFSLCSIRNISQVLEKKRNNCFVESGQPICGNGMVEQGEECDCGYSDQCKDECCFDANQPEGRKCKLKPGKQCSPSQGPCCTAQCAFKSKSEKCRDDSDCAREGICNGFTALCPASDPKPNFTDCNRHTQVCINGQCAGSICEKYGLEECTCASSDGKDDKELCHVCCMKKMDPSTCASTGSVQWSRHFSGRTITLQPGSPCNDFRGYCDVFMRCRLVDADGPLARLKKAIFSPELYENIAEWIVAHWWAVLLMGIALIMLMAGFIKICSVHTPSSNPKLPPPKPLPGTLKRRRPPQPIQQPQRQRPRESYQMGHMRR
Another experiment has as its target Furin (Homo sapiens) (UniProt P09958). Put plainly: Inhibition of furin (unknown origin) at 1 uM relative to control.
Experiment [6] concerns the target Angiotensin-converting enzyme (Homo sapiens) (UniProt P12821). Put plainly: Inhibition of ACE (unknown origin) at 1 uM relative to control.
Experiment [7] concerns the target Cathepsin D (Homo sapiens) (UniProt P07339). Nature of the experiment: Inhibition of cathepsin-D (unknown origin) at 1 uM relative to control.
Experiment [8] addresses Angiotensin-converting enzyme 2 (Homo sapiens) (UniProt Q9BYF1). Nature of the experiment: Inhibition of ACE2 (unknown origin) at 1 uM relative to control.
The target of experiment [9] is Disintegrin and metalloproteinase domain-containing protein 17 (Homo sapiens) (UniProt P78536). Nature of the experiment: Inhibition of TACE (unknown origin) at 1 uM relative to control.
Another experiment deals with Caspase-3 (Homo sapiens) (UniProt P42574). Put plainly: Inhibition of caspase3 (unknown origin) at 1 uM relative to control.
In the next experiment the target is Caspase-6 (Homo sapiens) (UniProt P55212). Nature of the experiment: Inhibition of caspase6 (unknown origin) at 1 uM relative to control.
Caspase-6 (Homo sapiens), sequence (P55212 24-179 limits assumed): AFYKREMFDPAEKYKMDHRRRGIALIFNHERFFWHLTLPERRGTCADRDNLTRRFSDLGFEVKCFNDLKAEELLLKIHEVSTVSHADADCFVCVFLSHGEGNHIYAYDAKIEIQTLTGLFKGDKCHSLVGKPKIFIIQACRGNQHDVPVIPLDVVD
Caspase-6 (Homo sapiens), sequence (P55212 194-293 limits assumed): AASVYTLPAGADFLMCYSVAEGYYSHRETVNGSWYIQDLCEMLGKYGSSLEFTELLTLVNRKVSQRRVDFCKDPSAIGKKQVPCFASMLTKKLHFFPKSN
The next experiment has as its target Caspase-2 (Homo sapiens) (UniProt P42575). Put plainly: Inhibition of caspase2 (unknown origin) at 1 uM relative to control.
Experiment [10] deals with Cathepsin K (Homo sapiens) (UniProt P43235). Nature of the experiment: Inhibition of cathepsin-K (unknown origin) at 1 uM relative to control.
Cathepsin K (Homo sapiens), sequence (P43235 whole entry): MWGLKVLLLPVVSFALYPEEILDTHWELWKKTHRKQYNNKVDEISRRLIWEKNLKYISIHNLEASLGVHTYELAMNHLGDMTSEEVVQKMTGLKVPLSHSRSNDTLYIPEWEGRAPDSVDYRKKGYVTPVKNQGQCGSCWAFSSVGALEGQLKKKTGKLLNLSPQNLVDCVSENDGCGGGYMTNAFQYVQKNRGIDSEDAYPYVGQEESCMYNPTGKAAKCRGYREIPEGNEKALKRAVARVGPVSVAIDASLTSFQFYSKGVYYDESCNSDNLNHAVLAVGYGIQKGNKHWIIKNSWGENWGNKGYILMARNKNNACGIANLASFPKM
The target in experiment [11] is Urokinase-type plasminogen activator (Homo sapiens) (UniProt P00749). Put plainly: Inhibition of uPA (unknown origin) at 1 uM relative to control.
The target of experiment [12] is Beta-secretase 1 (Homo sapiens) (UniProt P56817). Nature of the experiment: Inhibition of BACE1 (unknown origin) at 1 uM relative to control.
Beta-secretase 1 (Homo sapiens), sequence (P56817 whole entry): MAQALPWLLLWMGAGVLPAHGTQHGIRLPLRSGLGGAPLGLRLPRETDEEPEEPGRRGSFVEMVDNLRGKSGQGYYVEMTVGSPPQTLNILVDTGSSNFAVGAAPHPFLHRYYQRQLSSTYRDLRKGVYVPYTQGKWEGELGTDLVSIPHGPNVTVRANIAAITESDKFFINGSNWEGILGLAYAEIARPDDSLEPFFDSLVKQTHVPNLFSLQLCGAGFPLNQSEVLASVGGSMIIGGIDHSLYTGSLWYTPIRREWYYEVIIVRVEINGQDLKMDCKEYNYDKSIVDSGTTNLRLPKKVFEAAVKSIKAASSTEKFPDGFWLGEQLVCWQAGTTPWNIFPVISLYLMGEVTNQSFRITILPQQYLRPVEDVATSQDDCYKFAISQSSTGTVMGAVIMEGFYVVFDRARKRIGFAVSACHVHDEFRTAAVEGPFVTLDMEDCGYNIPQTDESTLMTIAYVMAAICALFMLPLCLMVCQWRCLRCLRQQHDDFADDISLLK
Experiment [13] addresses Cathepsin S (Homo sapiens) (UniProt P25774). Nature of the experiment: Inhibition of cathepsin-S (unknown origin) at 1 uM relative to control.
For the next experiment, the target named is Caspase-5 (Homo sapiens) (UniProt P51878). Nature of the experiment: Inhibition of caspase5 (unknown origin) at 1 uM relative to control.
Experiment [14] deals with Coagulation factor X (Homo sapiens) (UniProt P00742). Put plainly: Inhibition of factor10a (unknown origin) at 1 uM relative to control.
Coagulation factor X (Homo sapiens), sequence (P00742 41-179 limits assumed): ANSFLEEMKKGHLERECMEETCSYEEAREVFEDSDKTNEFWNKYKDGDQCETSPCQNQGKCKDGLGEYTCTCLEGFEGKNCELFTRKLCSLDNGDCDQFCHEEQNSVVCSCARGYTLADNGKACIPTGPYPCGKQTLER
Coagulation factor X (Homo sapiens), sequence (P00742 235-488 limits assumed): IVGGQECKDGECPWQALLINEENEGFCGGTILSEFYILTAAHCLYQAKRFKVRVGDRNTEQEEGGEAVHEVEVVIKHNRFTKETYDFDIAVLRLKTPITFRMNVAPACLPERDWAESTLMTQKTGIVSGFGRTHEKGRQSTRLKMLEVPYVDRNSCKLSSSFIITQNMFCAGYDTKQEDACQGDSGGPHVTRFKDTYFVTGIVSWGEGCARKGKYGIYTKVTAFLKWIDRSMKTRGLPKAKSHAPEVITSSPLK
Experiment [15] addresses Procathepsin L (Homo sapiens) (UniProt P07711). Put plainly: Inhibition of cathepsin-L (unknown origin) at 1 uM relative to control.
Experiment [16] addresses Neprilysin (Homo sapiens) (UniProt P08473). Put plainly: Inhibition of neprilysin (unknown origin) at 1 uM relative to control.
The target of another experiment is Caspase-1 (Homo sapiens) (UniProt P29466). Put plainly: Inhibition of caspase1 (unknown origin) at 1 uM relative to control.
Caspase-1 (Homo sapiens), sequence (P29466 120-297 limits assumed): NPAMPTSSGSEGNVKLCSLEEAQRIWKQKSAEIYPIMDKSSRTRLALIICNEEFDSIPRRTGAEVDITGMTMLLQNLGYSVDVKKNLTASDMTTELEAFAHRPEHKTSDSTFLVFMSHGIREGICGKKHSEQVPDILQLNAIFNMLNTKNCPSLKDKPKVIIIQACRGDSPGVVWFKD
Caspase-1 (Homo sapiens), sequence (P29466 317-404 limits assumed): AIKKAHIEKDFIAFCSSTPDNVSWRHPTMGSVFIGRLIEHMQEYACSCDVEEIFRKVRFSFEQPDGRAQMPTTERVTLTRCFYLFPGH
Experiment [17] concerns the target Matrilysin (Homo sapiens) (UniProt P09237). Put plainly: Inhibition of MMP7 (unknown origin) at 1 uM relative to control.
For experiment [18], the target named is Prothrombin (Homo sapiens) (UniProt P00734). Nature of the experiment: Inhibition of thrombin (unknown origin) at 1 uM relative to control.
For a further experiment, the target named is Caspase-7 (Homo sapiens) (UniProt P55210). Put plainly: Inhibition of caspase7 (unknown origin) at 1 uM relative to control.
Caspase-7 (Homo sapiens), sequence (P55210 24-198 limits assumed): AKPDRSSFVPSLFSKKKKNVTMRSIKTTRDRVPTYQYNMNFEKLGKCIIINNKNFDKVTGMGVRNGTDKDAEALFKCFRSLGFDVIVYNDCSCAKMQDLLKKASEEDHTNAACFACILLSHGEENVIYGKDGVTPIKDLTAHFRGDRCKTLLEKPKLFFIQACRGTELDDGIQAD
Caspase-7 (Homo sapiens), sequence (P55210 207-303 limits assumed): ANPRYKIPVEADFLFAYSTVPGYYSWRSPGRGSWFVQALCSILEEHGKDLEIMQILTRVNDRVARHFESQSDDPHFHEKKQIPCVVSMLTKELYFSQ
In experiment [19] the target is T1, Collagenase 3. Put plainly: Inhibition of full length recombinant human MMP13 expressed in mouse NSO cells using varying levels of fTHP-15 as substrate preincubated for 30 mins followed by substrate addition measured immediately by Lineweaver-Burk plot analysis.
Experiment [20] has as its target Matrix metalloproteinase-14 (Homo sapiens, UniProt P50281). Put plainly: Inhibition of recombinant human MMP14 using fTHP-15 as substrate preincubated for 30 mins followed by substrate addition measured immediately by fluorescence assay.
Experiment [21] concerns the target T3, 72 kDa type IV collagenase. Put plainly: Inhibition of recombinant human MMP2 expressed in mouse NSO cells using fTHP-15 as substrate preincubated for 30 mins followed by substrate addition measured immediately by fluorescence assay.
The target of experiment [22] is T2, Neutrophil collagenase. Nature of the experiment: Inhibition of MMP8 (unknown origin) using fTHP-15 as substrate preincubated for 30 mins followed by substrate addition measured immediately by fluorescence assay.
Experiment [23] deals with Matrix metalloproteinase-9 (Homo sapiens, UniProt P14780). Put plainly: Inhibition of MMP9 (unknown origin) using fTHP-15 as substrate preincubated for 30 mins followed by substrate addition measured immediately by fluorescence assay.

Experimental findings from ChEMBL document CHEMBL4014357, “Structure-Based Design and Synthesis of Potent and Selective Matrix Metalloproteinase 13 Inhibitors” (J Med Chem, 2017) are described below.

The source made the active and inactive calls. The calls are words filed in the database; no cut-off is given here.

Insulin-degrading enzyme (Homo sapiens), sequence (P14735 whole entry, the tested form may be a part): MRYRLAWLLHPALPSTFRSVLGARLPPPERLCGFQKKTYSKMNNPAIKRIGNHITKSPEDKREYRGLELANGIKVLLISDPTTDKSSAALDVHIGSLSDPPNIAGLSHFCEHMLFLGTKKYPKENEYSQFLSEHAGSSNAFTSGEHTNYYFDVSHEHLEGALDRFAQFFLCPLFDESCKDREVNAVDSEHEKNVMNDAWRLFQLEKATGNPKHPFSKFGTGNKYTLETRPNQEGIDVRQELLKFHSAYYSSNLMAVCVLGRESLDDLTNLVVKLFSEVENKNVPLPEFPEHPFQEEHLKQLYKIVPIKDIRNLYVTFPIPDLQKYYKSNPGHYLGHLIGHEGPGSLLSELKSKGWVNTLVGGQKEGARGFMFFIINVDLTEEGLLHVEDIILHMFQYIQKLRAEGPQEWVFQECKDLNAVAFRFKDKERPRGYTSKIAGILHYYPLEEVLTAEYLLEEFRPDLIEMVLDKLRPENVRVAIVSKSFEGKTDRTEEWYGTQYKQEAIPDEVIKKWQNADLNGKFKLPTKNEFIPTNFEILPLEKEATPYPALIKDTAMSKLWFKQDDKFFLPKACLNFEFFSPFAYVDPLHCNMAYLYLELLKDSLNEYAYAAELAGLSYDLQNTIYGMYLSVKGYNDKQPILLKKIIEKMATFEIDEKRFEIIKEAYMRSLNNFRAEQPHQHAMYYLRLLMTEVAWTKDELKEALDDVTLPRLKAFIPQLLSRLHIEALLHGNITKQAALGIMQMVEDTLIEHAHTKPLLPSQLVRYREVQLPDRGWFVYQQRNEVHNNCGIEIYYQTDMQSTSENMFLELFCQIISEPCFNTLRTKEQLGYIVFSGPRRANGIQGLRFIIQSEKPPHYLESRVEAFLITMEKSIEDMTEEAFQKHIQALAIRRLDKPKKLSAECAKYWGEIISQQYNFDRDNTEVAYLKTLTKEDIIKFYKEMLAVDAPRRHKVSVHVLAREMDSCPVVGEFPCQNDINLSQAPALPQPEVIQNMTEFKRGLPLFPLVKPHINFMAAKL
Matrilysin (Homo sapiens), sequence (P09237 whole entry): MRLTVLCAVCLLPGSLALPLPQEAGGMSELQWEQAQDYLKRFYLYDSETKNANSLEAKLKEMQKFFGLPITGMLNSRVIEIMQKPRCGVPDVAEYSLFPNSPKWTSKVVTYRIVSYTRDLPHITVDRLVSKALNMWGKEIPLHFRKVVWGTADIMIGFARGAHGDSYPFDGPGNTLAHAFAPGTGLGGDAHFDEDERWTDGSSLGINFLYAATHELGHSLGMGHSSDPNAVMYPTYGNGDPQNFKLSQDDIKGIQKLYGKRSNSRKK
Angiotensin-converting enzyme 2 (Homo sapiens), sequence (Q9BYF1 18-805 limits assumed): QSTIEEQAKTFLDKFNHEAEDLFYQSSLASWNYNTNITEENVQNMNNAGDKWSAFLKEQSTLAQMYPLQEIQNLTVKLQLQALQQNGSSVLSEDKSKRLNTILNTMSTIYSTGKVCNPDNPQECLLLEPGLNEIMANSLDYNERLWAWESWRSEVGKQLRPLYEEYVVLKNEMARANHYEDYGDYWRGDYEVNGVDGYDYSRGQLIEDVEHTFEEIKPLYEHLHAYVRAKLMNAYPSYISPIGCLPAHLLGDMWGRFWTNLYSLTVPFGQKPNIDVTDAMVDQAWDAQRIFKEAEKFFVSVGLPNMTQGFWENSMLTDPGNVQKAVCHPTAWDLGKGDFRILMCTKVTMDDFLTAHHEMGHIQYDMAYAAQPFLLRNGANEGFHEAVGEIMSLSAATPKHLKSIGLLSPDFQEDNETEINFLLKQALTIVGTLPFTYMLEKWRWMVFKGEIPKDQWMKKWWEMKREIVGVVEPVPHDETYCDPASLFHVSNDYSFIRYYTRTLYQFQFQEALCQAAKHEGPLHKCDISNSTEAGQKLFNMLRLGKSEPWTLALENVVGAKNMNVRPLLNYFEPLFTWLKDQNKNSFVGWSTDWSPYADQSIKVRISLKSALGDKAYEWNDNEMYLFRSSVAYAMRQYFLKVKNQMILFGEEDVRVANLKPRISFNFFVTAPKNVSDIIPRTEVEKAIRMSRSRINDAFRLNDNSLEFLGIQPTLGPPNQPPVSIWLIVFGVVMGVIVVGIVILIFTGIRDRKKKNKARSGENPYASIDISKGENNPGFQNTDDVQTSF

Regarding `CNC(=O)[C@@H](NC(=O)c1ccc(-c2ccc(CSc3nc4c(c(=O)[nH]3)CCC4)cc2)o1)C(C)C`, on Collagenase 3 [1], the 50% inhibitory concentration (IC50) turned out to be 9.4 nM. The inhibition entry (on Neutrophil collagenase [2]; in experiment [3]) was “Active” throughout.
Consider `CC(C)[C@@H](NS(=O)(=O)c1ccc(-c2ccc(CSc3nc4c(c(=O)[nH]3)CCC4)cc2)cc1)C(=O)O`, for which the IC50 on Collagenase 3 [1] amounted to 7 nM.
For the compound `CNC(=O)[C@@H](NC(=O)c1ccc(-c2ccc(CSc3nc4c(c(=O)[nH]3)CCC4)c(F)c2)o1)C(C)C`, the inhibition (in experiment [4]; in [5]; against Furin (Homo sapiens); in [6]; in experiment [7]; in [8]) was 0% in each case. Further, the inhibition is -3% in experiment [9]; 0% against Caspase-3 (Homo sapiens); 0% against Caspase-6 (Homo sapiens); 0% on Caspase-2 (Homo sapiens); 2% in experiment [10]; 1% in experiment [11]. The inhibition is 0% in [12]; 2% in experiment [13]; 0% against Caspase-5 (Homo sapiens); 0% in experiment [14]; 7% in experiment [15]; -6% in experiment [16]. For the same compound, the inhibition against Caspase-1 (Homo sapiens) was 0%; in experiment [17] it was 4%; in [18], -8%; at Caspase-7 (Homo sapiens), 8%.
With `CNC(=O)[C@H](NC(=O)c1ccc(-c2ccc(CSc3nc4c(c(=O)[nH]3)CCC4)cc2)o1)C(C)C`, the IC50 on Collagenase 3 [1] came out at 356 nM.
`Cc1ccc(CSc2nc(O)c3c(n2)CCC3)cc1`: the inhibition constant Ki on Collagenase 3 [19] is 800 nM.
Consider `O=c1[nH]c(SCc2ccc(-c3ccc(S(=O)(=O)NCCO)cc3)cc2)nc2c1CCC2`, for which the concentration for half-maximal inhibition (IC50) is greater than 10000 nM in experiment [20], greater than 5000 nM in experiment [21], greater than 5000 nM at Neutrophil collagenase [22] and greater than 10000 nM in experiment [23].
Consider `NCCNS(=O)(=O)c1ccc(-c2ccc(CSc3nc4c(c(=O)[nH]3)CCC4)cc2)cc1`, for which the inhibition stood at 0% in experiment [4]; 0% in experiment [5]; 0% on Furin (Homo sapiens); 7% in experiment [6]; 3% in experiment [7]; 1% in experiment [8]. The inhibition is 4% in experiment [9]; 0% at Caspase-3 (Homo sapiens); 0% at Caspase-6 (Homo sapiens); 0% at Caspase-2 (Homo sapiens); 0% in [10]; 3% in [11]. In addition, the inhibition in [12] came to 1%; in [13] it was 12%; on Caspase-5 (Homo sapiens) it was 0%; in experiment [14], 3%; in experiment [15], 9%; in experiment [16], 3%. Also, the inhibition was 1% against Caspase-1 (Homo sapiens), 7% in experiment [17], -3% in [18] and 1% against Caspase-7 (Homo sapiens).
